Experimental data published in ChEMBL document CHEMBL3124843, “Synthesis, cytostatic, antimicrobial, and anti-HCV activity of 6-substituted 7-(het)aryl-7-deazapurine ribonucleosides” (J Med Chem, 2014).
Active and inactive are the calls of the source. The rule behind the calls is not given here.

Assays:
[1] = Cytotoxicity against human HuH7 cells infected with Hepatitis C virus subtype 2a; type: cell-based, Huh-7
[2] = Cytotoxicity against human HuH7 cells infected with Hepatitis C virus subtype 1b; type: cell-based, Huh-7
[3] = tested on: Hepatitis C virus; assay: Antiviral activity against Hepatitis C virus subtype 2a infected in human HuH7 cells; type: functional, organism-based, Hepacivirus hominis; details: genotype 2a, Huh-7
[4] = tested on: Pseudomonas aeruginosa; assay: Antibacterial activity against multi-resistant Pseudomonas aeruginosa A/16575 after 24 hrs; type: functional, organism-based
[5] = tested on: MRC5; assay: Cytostatic activity against human MRC5 cells after 72 hrs by MTT assay; type: ADME, cell-based; details: MRC5, 72 h
In short: (§1)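 IC50 is the concentration that cuts cell growth by 50%, read by quantitative metabolic MTT staining after a 3-day treatment. The resistant sublines were made by raising the concentration of the cytotoxic drug step by step. CEM-DNR-bulk (daunorubicin-selected) stably overexpresses mrp-1. K562-TAX (paclitaxel-selected) expresses only mdr-1. HCT116p53−/− carries null p53 alleles. BJ and MRC-5 are nonmalignant fibroblasts.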

[6] = tested on: CCRF-CEM; assay: Cytostatic activity against human CCRF-CEM cells after 72 hrs by MTT assay; type: functional, cell-based; in short: as §1
[7] = tested on: Candida tropicalis; assay: Antifungal activity against Candida tropicalis after 48 hrs; type: functional, organism-based
[8] = tested on: HCT-116; assay: Cytostatic activity against p53-deficient human HCT116 cells after 72 hrs by MTT assay; type: functional, cell-based; details: HCT-116, 72 h; in short: as §1
[9] = tested on: HL-60; assay: Antiproliferative activity against human HL60 cells after 72 hrs by XTT assay; type: functional, cell-based; details: HL-60, 72 h
In short: (§2)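 Antiproliferative test on HL-60 promyelocytic leukemia and HeLa S3 cervical carcinoma cells growing in liquid suspension.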

[10] = tested on: Pichia kudriavzevii; assay: Antifungal activity against Candida crusei after 48 hrs; type: functional, organism-based
[11] = tested on: K562; assay: Cytostatic activity against human K562 cells after 72 hrs by MTT assay; type: functional, cell-based; details: K562, 72 h; in short: as §1
[12] = tested on: K562; assay: Cytostatic activity against paclitaxel-resistant human K562 cells after 72 hrs by MTT assay; type: functional, cell-based; details: K562, 72 h; in short: as §1
[13] = tested on: HepG2; assay: Antiproliferative activity against human HepG2 cells after 72 hrs by XTT assay; type: functional, cell-based; details: HepG2, 72 h
[14] = tested on: Enterococcus faecalis; assay: Antibacterial activity against Enterococcus faecalis CCM 4224 after 24 hrs; type: functional, organism-based
[15] = tested on: Pseudomonas aeruginosa; assay: Antibacterial activity against Pseudomonas aeruginosa CCM 3955 after 24 hrs; type: functional, organism-based
[16] = tested on: Staphylococcus haemolyticus; assay: Antibacterial activity against methicillin-resistant Staphylococcus haemolyticus A/16568 after 24 hrs; type: functional, organism-based
[17] = tested on: Candida albicans; assay: Antifungal activity against Candida albicans after 48 hrs; type: functional, organism-based
[18] = tested on: HCT-116; assay: Cytostatic activity against human HCT116 cells after 72 hrs by MTT assay; type: functional, cell-based; details: HCT-116, 72 h; in short: as §1
[19] = tested on: Escherichia coli; assay: Antibacterial activity against multi-resistant Escherichia coli C/16702 after 24 hrs; type: functional, organism-based
[20] = tested on: Candida parapsilosis; assay: Antifungal activity against Candida parapsilosis after 48 hrs; type: functional, organism-based
[21] = tested on: Escherichia coli; assay: Antibacterial activity against Escherichia coli CCM 3954 after 24 hrs; type: functional, organism-based
[22] = tested on: BJ; assay: Cytostatic activity against human BJ cells after 72 hrs by MTT assay; type: ADME, cell-based; in short: as §1
[23] = tested on: Staphylococcus aureus; assay: Antibacterial activity against methicillin-resistant Staphylococcus aureus MRSA 4591 after 24 hrs; type: functional, organism-based
[24] = tested on: Staphylococcus aureus; assay: Antibacterial activity against Staphylococcus aureus CCM 3953 after 24 hrs; type: functional, organism-based
[25] = Antiproliferative activity against human HeLaS3 cells after 72 hrs by XTT assay; type: functional, cell-based; details: HeLa S3, 72 h; in short: as §2
[26] = Cytostatic activity against human CEM-DNR-bulk cells after 72 hrs by MTT assay; type: functional, cell-based; in short: as §1
[27] = tested on: Hepatitis C virus; assay: Antiviral activity against Hepatitis C virus subtype 1b infected in human HuH7 cells; type: functional, organism-based, Hepacivirus hominis; details: genotype 1b, Huh-7
[28] = tested on: A549; assay: Cytostatic activity against human A549 cells after 72 hrs by MTT assay; type: functional, cell-based; details: A549, 72 h; in short: as §1

CSc1ncnc2c1c(-c1ccsc1)cn2[C@@H]1O[C@H](CO)[C@@H](O)[C@H]1O
CC50 [1]: > 44 µM
CC50 [2]: > 44 µM
EC50 [3]: > 44 µM
Activity [4]: inactive
IC50 [5]: > 100 µM
IC50 [6]: > 20 µM
Activity [7]: inactive
IC50 [8]: > 20 µM
IC50 [9]: 4.59 µM
Activity [10]: inactive
IC50 [11]: 0.45 µM
IC50 [12]: > 20 µM
IC50 [13]: > 15 µM
Activity [14]: inactive
Activity [15]: inactive
Activity [16]: inactive
Activity [17]: inactive
IC50 [18]: > 20 µM
Activity [19]: inactive
Activity [20]: inactive
Activity [21]: inactive
IC50 [22]: 95.8 µM
Activity [23]: inactive
Activity [24]: inactive
IC50 [25]: > 20 µM
IC50 [26]: > 20 µM
EC50 [27]: 10.9 µM
IC50 [28]: > 20 µM

CN(C)c1ncnc2c1ccn2[C@@H]1O[C@H](CO)[C@@H](O)[C@H]1O
CC50 [1]: > 44 µM
CC50 [2]: > 44 µM
EC50 [3]: 0.97 µM
Activity [4]: inactive
IC50 [5]: 58.2 µM
IC50 [6]: 0.63 µM
Activity [7]: inactive
IC50 [8]: 5.09 µM
IC50 [9]: 0.87 µM
Activity [10]: inactive
IC50 [11]: 5.28 µM
IC50 [12]: 0.89 µM
IC50 [13]: 1.81 µM
Activity [14]: inactive
Activity [15]: inactive
Activity [16]: inactive
Activity [17]: inactive
IC50 [18]: 18.4 µM
Activity [19]: inactive
Activity [20]: inactive
Activity [21]: inactive
IC50 [22]: 5.3 µM
Activity [23]: inactive
Activity [24]: inactive
IC50 [25]: 10.6 µM
IC50 [26]: 2.6 µM
EC50 [27]: 0.27 µM
IC50 [28]: > 20 µM

C#Cc1cn([C@@H]2O[C@H](CO)[C@@H](O)[C@H]2O)c2nc(N)nc(OC)c12
CC50 [1]: > 44 µM
CC50 [2]: > 44 µM
EC50 [3]: > 44 µM
Activity [4]: inactive
IC50 [5]: > 100 µM
IC50 [6]: > 100 µM
Activity [7]: inactive
IC50 [8]: > 20 µM
IC50 [9]: > 20 µM
Activity [10]: inactive
IC50 [11]: > 20 µM
IC50 [12]: > 20 µM
IC50 [13]: > 20 µM
Activity [14]: inactive
Activity [15]: inactive
Activity [16]: inactive
Activity [17]: inactive
IC50 [18]: > 20 µM
Activity [19]: inactive
Activity [20]: inactive
Activity [21]: inactive
IC50 [22]: > 100 µM
Activity [23]: inactive
Activity [24]: inactive
IC50 [25]: > 20 µM
IC50 [26]: > 20 µM
EC50 [27]: > 44 µM
IC50 [28]: > 100 µM

Nc1nc2c(c(-c3ccsc3)cn2[C@@H]2O[C@H](CO)[C@@H](O)[C@H]2O)c(=O)[nH]1
CC50 [1]: > 44 µM
CC50 [2]: > 44 µM
EC50 [3]: > 44 µM
Activity [4]: inactive
IC50 [5]: > 100 µM
IC50 [6]: > 20 µM
Activity [7]: inactive
IC50 [8]: > 20 µM
IC50 [9]: > 20 µM
Activity [10]: inactive
IC50 [11]: > 20 µM
IC50 [12]: 18.3 µM
IC50 [13]: > 20 µM
Activity [14]: inactive
Activity [15]: inactive
Activity [16]: inactive
Activity [17]: inactive
IC50 [18]: > 20 µM
Activity [19]: inactive
Activity [20]: inactive
Activity [21]: inactive
IC50 [22]: > 100 µM
Activity [23]: inactive
Activity [24]: inactive
IC50 [25]: > 20 µM
IC50 [26]: > 20 µM
EC50 [27]: > 44 µM
IC50 [28]: > 20 µM

Cc1nc(N)c2c(-c3cc4ccccc4o3)cn([C@@H]3O[C@H](CO)[C@@H](O)[C@H]3O)c2n1
CC50 [1]: 39.1 µM
CC50 [2]: 39.2 µM
EC50 [3]: 18.2 µM
Activity [4]: inactive
IC50 [5]: 91.8 µM
IC50 [6]: > 20 µM
Activity [7]: inactive
IC50 [8]: 13.1 µM
IC50 [9]: > 20 µM
Activity [10]: inactive
IC50 [11]: 15.7 µM
IC50 [12]: 4.99 µM
IC50 [13]: > 20 µM
Activity [14]: inactive
Activity [15]: inactive
Activity [16]: inactive
Activity [17]: inactive
IC50 [18]: > 20 µM
Activity [19]: inactive
Activity [20]: inactive
Activity [21]: inactive
IC50 [22]: > 100 µM
Activity [23]: inactive
Activity [24]: inactive
IC50 [25]: > 20 µM
IC50 [26]: 6.31 µM
EC50 [27]: 6.14 µM
IC50 [28]: > 20 µM

Cc1nc(N)c2c(-c3ccco3)cn([C@@H]3O[C@H](CO)[C@@H](O)[C@H]3O)c2n1
CC50 [1]: > 44 µM
CC50 [2]: > 44 µM
EC50 [3]: > 44 µM
Activity [4]: inactive
IC50 [5]: > 100 µM
IC50 [6]: > 100 µM
Activity [7]: inactive
IC50 [8]: > 20 µM
IC50 [9]: > 20 µM
Activity [10]: inactive
IC50 [11]: > 20 µM
IC50 [12]: > 20 µM
IC50 [13]: > 20 µM
Activity [14]: inactive
Activity [15]: inactive
Activity [16]: inactive
Activity [17]: inactive
IC50 [18]: > 20 µM
Activity [19]: inactive
Activity [20]: inactive
Activity [21]: inactive
IC50 [22]: > 100 µM
Activity [23]: inactive
Activity [24]: inactive
IC50 [25]: > 20 µM
IC50 [26]: > 20 µM
EC50 [27]: > 44 µM
IC50 [28]: > 20 µM

Nc1nc2c(c(-c3ccccc3)cn2[C@@H]2O[C@H](CO)[C@@H](O)[C@H]2O)c(=O)[nH]1
CC50 [1]: > 44 µM
CC50 [2]: > 44 µM
EC50 [3]: > 44 µM
Activity [4]: inactive
IC50 [5]: > 100 µM
IC50 [6]: > 100 µM
Activity [7]: inactive
IC50 [8]: > 20 µM
IC50 [9]: > 20 µM
Activity [10]: inactive
IC50 [11]: > 20 µM
IC50 [12]: > 20 µM
IC50 [13]: > 20 µM
Activity [14]: inactive
Activity [15]: inactive
Activity [16]: inactive
Activity [17]: inactive
IC50 [18]: > 20 µM
Activity [19]: inactive
Activity [20]: inactive
Activity [21]: inactive
IC50 [22]: > 100 µM
Activity [23]: inactive
Activity [24]: inactive
IC50 [25]: > 20 µM
IC50 [26]: > 20 µM
EC50 [27]: > 44 µM
IC50 [28]: > 100 µM

CNc1ncnc2c1c(-c1ccoc1)cn2[C@@H]1O[C@H](CO)[C@@H](O)[C@H]1O
CC50 [1]: > 44 µM
CC50 [2]: > 44 µM
EC50 [3]: > 44 µM
Activity [4]: inactive
IC50 [5]: > 100 µM
IC50 [6]: > 20 µM
Activity [7]: inactive
IC50 [8]: > 20 µM
IC50 [9]: > 15 µM
Activity [10]: inactive
IC50 [11]: > 20 µM
IC50 [12]: > 20 µM
IC50 [13]: > 20 µM
Activity [14]: inactive
Activity [15]: inactive
Activity [16]: inactive
Activity [17]: inactive
IC50 [18]: > 20 µM
Activity [19]: inactive
Activity [20]: inactive
Activity [21]: inactive
IC50 [22]: 96.3 µM
Activity [23]: inactive
Activity [24]: inactive
IC50 [25]: > 20 µM
IC50 [26]: > 20 µM
EC50 [27]: 35.9 µM
IC50 [28]: > 20 µM
